The test system of test [1] is RT-112. Nature of the test: Antiproliferative activity against human RT112 cells after 48 hrs by MTT assay. The test is classed as functional, cell-based. The note with it: RT-112, 48 h. Put shortly:
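RT112 bladder carcinoma cells in RPMI 1640 with 10% FCS and 2 mM glutamine, 37 °C, 5% CO2. Seeded 3×10^3 cells/well, treated after 24 h with a concentration series for 48 h; DMSO vehicle control. MTT 3 h at 37 °C, formazan dissolved in DMSO, A570 with 650 nm reference. Survival relative to vehicle (100%); IC50 from dose-response curves; triplicates, three independent experiments.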
For orientation: Tetrazolium dyes change colour on reduction, which living cells bring about.

Test [2] deals with RT-112. Nature of the test: Cell cycle arrest in human RT112 cells by accumulation of cells at G1 phase at 3 uM after 12 hrs by propidium iodide-staining-based flow cytometry (reference value: 69%). The test is classed as functional. (In general: In flow cytometry, cells or beads pass a laser one at a time.)
The test system of test [3] is RT-112. As to the kind of experiment: Cell cycle arrest in human RT112 cells by accumulation of cells at S phase at 3 uM after 12 hrs by propidium iodide-staining-based flow cytometry (reference value: 17%). The test is classed as functional.
Test [4] concerns RT-112. Nature of the test: Induction of apoptosis in human RT112 cells assessed as hypodiploid DNA at sub-G1 phase after 48 hrs by propidium iodide-staining-based flow cytometry. The test is classed as functional, cell-based. Put shortly: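 Same PI/RNase flow cytometry as the cell cycle work in RT112 cells, with treatment extended to 48 h. Apoptosis scored as a hypodiploid (sub-G1) DNA peak; DMSO vehicle as control.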

For test [5], the system named is RT-112. As to the kind of experiment: Cell cycle arrest in human RT112 cells by accumulation of cells at G2/M phase at 3 uM after 12 hrs by propidium iodide-staining-based flow cytometry (reference value: 14%). It is filed as functional.
The test system of test [6] is RT-112. As to the kind of experiment: Cell cycle arrest in human RT112 cells by accumulation of cells at G2+M phase at 3 uM after 24 hrs by propidium iodide-staining-based flow cytometry (reference value: 14%). The test is classed as functional.
Test [7] concerns RT-112. As to the kind of experiment: Cell cycle arrest in human RT112 cells by accumulation of cells at G2+M phase at 4 uM after 24 hrs by propidium iodide-staining-based flow cytometry (reference value: 14%). The test is classed as functional.
The subject of test [8] is RT-112. As to the kind of experiment: Cell cycle arrest in human RT112 cells by accumulation of cells at G2+M phase at 4 uM after 12 hrs by propidium iodide-staining-based flow cytometry (reference value: 14%). It is filed as functional.

This passage reports IC50 and Activity results from ChEMBL document CHEMBL1833941, “Structural requirement of arylindolylpropenones as anti-bladder carcinoma cells agents” (Bioorg Med Chem, 2011).

pIC50: −log10 of the molar value. Activity calls are given as the source filed them. The rule behind the calls is not given here.

For `COc1cc(OC)c(/C=C/C(=O)c2cn(C)c3ccc(C(=O)O)cc23)c(OC)c1`, the pIC50 (as a rule, the negative decadic logarithm of the IC50, by convention in mol/L) in the test on RT-112 [1] is 4.06. `COc1cc(/C=C/C(=O)c2cn(C)c3ccccc23)cc(OC)c1OC`: the pIC50 with RT-112 [1] was 4.37. In turn, `CN1CCN(c2ccc(/C=C/C(=O)c3cn(C)c4ccccc34)cc2)CC1` gave a pIC50 in the test with RT-112 [1] of 4.93. Still for that read-out and setting: for `Cn1cc(C(=O)/C=C/c2c(Cl)cccc2Cl)c2ccccc21` the value was 5.11. The same measure, in the same setting: for `Cn1cc(C(=O)/C=C/c2ccccc2F)c2ccccc21` the value was 4.54; for `COc1cc(OC)c(C(=O)/C=C/c2ccc3c(ccn3C)c2)c(OC)c1`, 4.27; for `Cn1cc(C(=O)/C=C/c2ccccc2)c2ccccc21`, 4.51.

On to `COc1cc(OC)c(/C=C/C(=O)c2cn(C)c3ccc(OC)cc23)c(OC)c1`, for which the Activity in the test with RT-112 [2] was determined as 5%; in the test with RT-112 [5], 91%. Besides, the pIC50 in the test on RT-112 [1] is 5.51. The result in the test with RT-112 [3] was inactive. For the same molecule, the result in the test with RT-112 [4] and in the test with RT-112 [6] was Active. Molecule `COc1ccc(/C=C/C(=O)c2cn(C)c3ccccc23)c(OC)c1` showed a pIC50 with RT-112 [1] of 4.24. On the same count and under the same terms, for `CN1CCN(c2ccccc2/C=C/C(=O)c2cn(C)c3ccccc23)CC1` the value was 4.58. Regarding `Cn1ccc2cc(/C=C/C(=O)c3cn(C)c4ccccc34)ccc21`, in the test on RT-112 [1], the pIC50 was 5.40. In addition, the Activity turned out to be 34% with RT-112 [7] and 65% with RT-112 [8]. In addition, the result with RT-112 [4] was Active.

For `Cn1cc(/C=C/C(=O)c2cn(C)c3ccccc23)c2ccccc21`, the pIC50 in the test on RT-112 [1] is 4.20.

As for `COc1cc(OC)c(/C=C/C(=O)c2cn(C)c3ccccc23)c(OC)c1`, the Activity with RT-112 [2] is given as 16%; in the test on RT-112 [5], 74%. The same molecule gave a pIC50 with RT-112 [1] of 5.49. The outcome with RT-112 [3] was inactive. For the same molecule, the result in the test on RT-112 [4] and with RT-112 [6] was Active. With `COc1cccc(OC)c1/C=C/C(=O)c1cn(C)c2ccccc12`, the pIC50 in the test with RT-112 [1] is 4.32.

Regarding `CN(C)c1ccc(/C=C/C(=O)c2cn(C)c3ccccc23)cc1`, the pIC50 in the test with RT-112 [1] is 5.12. This pIC50 lies 0.80 log units higher than the previous one.
